Results from ChEMBL document CHEMBL1143148, “Influence of heterocyclic and oxime-containing farnesol analogs on quorum sensing and pathogenicity in Candida albicans” (Bioorg Med Chem, 2008).
Activity calls are given as the source filed them. The rule behind the calls is not given here.

What was measured:
Candida albicans [1] = assay: Protection against Candida albicans A72 infected mouse model of disseminated candidiasis assessed as mortality at 20 mM, ip; type: functional, organism-based
How it was run: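 Mice inoculated by tail vein with C. albicans A72 at 5 × 10⁶ or 2 × 10⁶ cells, 15 per group. Each got 1 ml IP of a 20 mM analog solution in 0.5% Tween 80 in saline, or a vehicle control injection. Mortality followed over time.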

Mus musculus = assay: Toxicity against ip dosed mouse after 14 days; type: organism-based; conditions: in vivo, 336 h
Candida albicans [2] = assay: Effect on quorum sensing in Candida albicans assessed as inhibition of germ tube formation; type: functional, organism-based
How it was run: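 Undifferentiated C. albicans cells inoculated to a final 1–2 × 10⁷ cells/ml in 2.5 mM N-acetyl glucosamine buffered to pH 7. Incubated 4 h at 37 °C with shaking at 200 rpm. Percentage of cells forming germ tubes then scored and inhibition relative to untreated cells taken. Triplicate readings.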

Candida albicans [3] = assay: Effect on rate of cell growth in Candida albicans at > 100 uM; type: functional, organism-based
Candida albicans [4] = assay: Enhancement of pathogen virulence in Candida albicans A72 infected mouse model of disseminated candidiasis assessed as mortality at 20 mM, ip after 60 hrs of infection relative to control; type: functional, organism-based
How it was run: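 Mice inoculated by tail vein with C. albicans A72 at 5 · 10⁶ or 2 · 10⁶ cells, 45 mice per inoculum, split into 3 groups of 15. Each group received IP 1 ml of either 0.5% Tween 80 in saline (control) or a 20 mM analog solution in 0.5% Tween 80 in sterile nonpyrogenic saline. Mortality was followed over time.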

SMILES | Activity (Candida albicans [1]) | Activity (Mus musculus) | IC50 (Candida albicans [2]) [µM] | Activity (Candida albicans [3]) | Activity (Candida albicans [4])
CC(C)=CCC/C(C)=C/CSc1nc[nH]n1 | inactive | Non-toxic | 1 |  | 
CC(C)=CCC/C(C)=C/CSc1ncc[nH]1 |  |  | > 50 |  | 
CC(C)=CCC/C(C)=C/CC/C(C)=C/CO [FARNESOL] |  | Non-toxic | 1 | inactive | 
CC(C)=C/C=C/C(C)=C/C=C/C(C)=C/C=N/O |  |  | 10 | inactive | 
CC(C)=CCC/C(C)=C/CSc1c[nH]nn1 |  |  | 3 |  | 
CC(C)=CCC/C(C)=C/CCc1nnn[nH]1 | inactive | Non-toxic | 7 | inactive | Active
CC(C)=CCC/C(C)=C/CCc1c[nH]nn1 |  |  | 1 |  | 
CC(C)=CCC/C(C)=C/CSc1nn[nH]n1 |  |  | > 50 |  | 
C(=C\c1nn[nH]n1)/c1ccccc1 |  |  | 10 | inactive | 
CC(C)=CCC/C(C)=C/Cc1nnn[nH]1 |  |  | > 50 | inactive | 
CO/N=C/C=C(\C)CC/C=C(\C)CCC=C(C)C |  |  | ≥ 100 | inactive | 
CCCCCCCCCc1nnn[nH]1 |  | Non-toxic | 3 | inactive | 
CC(C)=CCC/C(C)=C/CC/C(C)=C/C=N/O |  | Toxic | 5 | inactive | 
